# Published values collected from several papers.
# EGFR T790M: Epidermal growth factor receptor (EGFR, Homo sapiens, UniProt P00533, T790M)
# EGFR del746-750: Epidermal growth factor receptor (EGFR, Homo sapiens, UniProt P00533, del746-750)
# EGFR L858R: Epidermal growth factor receptor (EGFR, Homo sapiens, UniProt P00533, L858R)
# EGFR G719S: Epidermal growth factor receptor (EGFR, Homo sapiens, UniProt P00533, G719S)
# EGFR: Epidermal growth factor receptor (EGFR, Homo sapiens, UniProt P00533)
# EGFR del752-759: Epidermal growth factor receptor (EGFR, Homo sapiens, UniProt P00533, del752-759)
# EGFR L861Q: Epidermal growth factor receptor (EGFR, Homo sapiens, UniProt P00533, L861Q)
Compound,target,read-out,technique,tested at,remaining binding
CCS(=O)(=O)c1cc2cc(C[C@](O)(CC(C)(C)c3ccc(F)cc3C(N)=O)C(F)(F)F)[nH]c2cn1,EGFR T790M,cell-free assay,competition with immobilised ligand,1 µM,78%
COc1cnc(Nc2cccc(S(N)(=O)=O)c2)nc1N1CCN(c2ccccc2)C(=O)C1,EGFR del746-750,binding,competition with immobilised ligand,1 µM,96%
O=C(Nc1c[nH]nc1C(=O)NC1CCNCC1)c1cc(F)cc(F)c1,EGFR L858R,binding,competition with immobilised ligand,1 µM,90%
CN(CCCC(F)(F)F)c1nccc(-c2cnn3ncccc23)n1,EGFR G719S,binding,,1 µM,98%
c1ccc(N2CCN(Cc3nc4ccccc4[nH]3)CC2)nc1,EGFR L858R,cell-free assay,competition with immobilised ligand,1 µM,100%
CCN1CCN(Cc2ccc(C(=O)Nc3ccc(C)c(Oc4ccc5c(c4)CC(=O)N5)c3)cc2C(F)(F)F)CC1,"Epidermal growth factor receptor (EGFR, Homo sapiens, UniProt P00533, G719C)",binding,competition with immobilised ligand,1 µM,100%
CC1CCCN1c1nccc(-c2cnn3ncccc23)n1 (stereo not shown),EGFR G719S,binding,,1 µM,100%
O=C(NCCCN1CCOCC1)c1ccc(Nc2ncc(Cl)c(-c3ccc(Cl)s3)n2)cc1,"Epidermal growth factor receptor (EGFR, Homo sapiens, UniProt P00533, del747-752/P753S)",binding,competition with immobilised ligand,1 µM,98%
Nc1cnc(N2CCc3cc(S(=O)(=O)Nc4c(F)cc(Cl)cc4F)cc(N4CCCC4=O)c32)nc1,EGFR,cell-free assay,competition with immobilised ligand,1 µM,82%
C[C@H]1CCN(c2nccc(-c3cnn4ncccc34)n2)C1,EGFR L858R,binding,,1 µM,100%
c1cncc(-c2cccc(Nc3nccc(NC4CCCCC4)n3)c2)c1,EGFR T790M,binding,competition with immobilised ligand,10 µM,33%
O=C(NCC1CCOCC1)c1n[nH]cc1NC(=O)c1c(F)cccc1F,EGFR del752-759,binding,competition with immobilised ligand,1 µM,100%
Nc1ncc2c(n1)-c1c([nH]c3ccc(C#CC4CC4)cc13)CCCC2,EGFR,binding,competition with immobilised ligand,1 µM,80%
O=C(c1ccc(Nc2nccc(-c3cc4ccccc4s3)n2)cc1)N1CCC(N2CCCC2)CC1,"Epidermal growth factor receptor (EGFR, Homo sapiens, UniProt P00533, A750P/del747-749)",binding,competition with immobilised ligand,1 µM,100%
CN(C(=O)c1ccccc1)c1cc(N(C)c2ccc3c(c2)CCc2ccc(C(=O)NCCN4CCOCC4)cc2C3=O)ccc1F,EGFR L861Q,cell-free assay,competition with immobilised ligand,1 µM,100%
O=C(c1ccc(Nc2ncc(Cl)c(-c3cc4ccccc4s3)n2)cc1)N1CCC(N2CCCC2)CC1,EGFR L861Q,binding,competition with immobilised ligand,1 µM,92%
CC(C)CC(=O)N1CCc2nc(-c3ccc(Br)cc3)nc(N(C)Cc3ccccc3)c2C1,EGFR del746-750,cell-free assay,competition with immobilised ligand,0.1 µM,100%
CNC(=O)[C@@H]1CC[C@@H](n2c(-c3ccc4cnccc4c3)nc3ccc(C(=O)NCc4cccc(C(N)=O)c4)cc32)C1,EGFR del752-759,binding,competition with immobilised ligand,1 µM,91%
CN(C)c1nccc(-c2cnc3ncccn23)n1,EGFR G719S,binding,,1 µM,84%
COc1cnc(Nc2cccc(S(N)(=O)=O)c2)nc1N1CCN(c2ccccc2)CC1,EGFR del746-750,binding,competition with immobilised ligand,1 µM,90%
F[C@@H]1CCN(c2nccc(-c3cnn4ncccc34)n2)C1,EGFR L858R,binding,,1 µM,89%
Cc1cnc(Nc2ccc(C(=O)N3CCC(N4CCCC4)CC3)cc2)nc1-c1cc2ccccc2s1,EGFR,binding,competition with immobilised ligand,1 µM,83%
CN(C)c1ncnc(-c2ccc3nc(Nc4cc(CN5CCN(C(=O)CC(F)(F)F)CC5)ccn4)[nH]c3c2)c1Cl,"Epidermal growth factor receptor (EGFR, Homo sapiens, UniProt P00533, del747-750/T751S)",cell-free assay,competition with immobilised ligand,1 µM,88%
O=C(NCCCN1CCOCC1)c1ccc(Nc2nccc(-c3cc4ccccc4s3)n2)cc1,EGFR L861Q,binding,competition with immobilised ligand,1 µM,99%
COc1ccc2c(c1)O[C@H](c1ccc(OC)c(OC)c1)C[C@@H]2NC(=O)C1(c2ccc3c(c2)OC(F)(F)O3)CC1,EGFR G719S,cell-free assay,competition with immobilised ligand,1 µM,99%
c1cnn2ncc(-c3ccnc(N4CCC45COC5)n3)c2c1,EGFR del752-759,binding,,1 µM,67%
CN(c1ccnc(CNc2nc(Nc3ccc4c(c3)CC(=O)N4)ncc2C(F)(F)F)n1)S(C)(=O)=O,EGFR del752-759,cell-free assay,competition with immobilised ligand,1 µM,76%
O=C(c1ccc(Nc2ncc(Cl)c(-c3ccc(Cl)s3)n2)cc1)N1CCC(N2CCCC2)CC1,EGFR G719S,binding,competition with immobilised ligand,1 µM,96%
